Test results published in ChEMBL document CHEMBL3046297, “Molecular design of antifungal agents” (J Agric Food Chem, 2002).
In brackets after ≈: the same amount, converted by molar mass. One block for each molecule: values may come before it. Activity calls are given as the source filed them. The rule behind the calls is not given here.

What was measured:
[1] = tested on: Radical scavenging activity; assay: Antioxidant activity assessed as DPPH free radical scavenging activity after 20 min; assay type: functional
Outline: (§1)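 DPPH scavenging. The mix held 100 mM acetate buffer pH 5.5, ethanol, ethanolic DPPH and sample. It stood 20 min at room temperature, then absorbance was read at 517 nm. Results are % decrease versus a DPPH control. IC50 was interpolated from concentration-inhibition curves, as the mean of triplicates.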

[2] = tested on: Saccharomyces cerevisiae; assay: Antifungal activity against Saccharomyces cerevisiae ATCC 7754 after 48 hr by broth macrodilution method; settings: ATCC 7754, 48 h
[3] = tested on: Saccharomyces cerevisiae; assay: microbe, parasite or virus in culture; assay type: functional; settings: ATCC 7754, 48 h
[4] = tested on: Saccharomyces cerevisiae; assay: microbe, parasite or virus in culture; assay type: functional; settings: ATCC 7754, 48 h; remark: listed apart in the source
[5] = tested on: Saccharomyces cerevisiae; assay: microbe, parasite or virus in culture; assay type: functional; settings: ATCC 7754, 48 h; remark: listed apart in the source
[6] = tested on: Saccharomyces cerevisiae; assay: microbe, parasite or virus in culture; assay type: functional; settings: ATCC 7754, 48 h; remark: listed apart in the source
[7] = tested on: Saccharomyces cerevisiae; assay: Drug uptake in Saccharomyces cerevisiae ATCC 7754 at 50 to 100 ug/ml after 5 seconds; assay type: ADME, organism-based; settings: in vivo, 5 s
Outline: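 Adsorption to cells. Yeast grown overnight with shaking in YPD at 30 °C was washed twice in 50 mM MOPS pH 6.0. Compound was mixed with or without cells (10^8 cells/mL) in this buffer at 30 °C and vortexed 5 s. After 2 min centrifugation, supernatant absorbance was read at 272 nm.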

[8] = tested on: Saccharomyces cerevisiae; assay: Antifungal activity against Saccharomyces cerevisiae ATCC 7754 at 12.5 to 50 ug/ml after 1 hr by time kill analysis; assay type: functional, organism-based
Outline: (§2)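 Time-kill assay. A 5-h, 30 °C preculture was inoculated into ME broth containing compound, initial 5.8 × 10^5 CFU/mL, then grown at 30 °C without shaking. Samples were taken at selected times over 48 h, serially diluted in sterile saline and plated on YPD agar. Plates were incubated 24 h at 30 °C before counting viable CFU.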

[9] = tested on: Radical scavenging activity; assay: Antioxidant activity assessed as DPPH free radical scavenging activity up to 800 ug/ml after 20 min; assay type: functional; outline: as §1
[10] = tested on: Saccharomyces cerevisiae; assay: Antifungal activity against Saccharomyces cerevisiae ATCC 7754 at MFC to 4 times MFC treated 4 hr after incubation measured up to 30 hr; assay type: functional, organism-based
Outline: (§3)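 Growth-stage kill test. Yeast at 10^5 cells/mL was inoculated into ME broth. Compound at MFC, 2× MFC or 4× MFC was added after 0, 4 or 24 h of incubation, and viable cells were then followed over time.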

[11] = tested on: Saccharomyces cerevisiae; assay: Antifungal activity against Saccharomyces cerevisiae ATCC 7754 at MFC to 4 times MFC treated 24 hr after incubation measured up to 30 hr; assay type: functional, organism-based; outline: as §3
[12] = tested on: Saccharomyces cerevisiae; assay: Antifungal activity against Saccharomyces cerevisiae ATCC 7754 at MFC after 2 hr; assay type: functional, organism-based; outline: as §2
[13] = tested on: Saccharomyces cerevisiae; assay: Antifungal activity against Saccharomyces cerevisiae ATCC 7754 at 3.13 to 12.5 ug/ml after 1 hr by time kill analysis; assay type: functional, organism-based; outline: as §2

Structure (SMILES): CCCCCCCCCOC(=O)c1ccc(OC)c(O)c1
- Activity [1]: Active
- MFC [2]: > 400 µg/mL
- MIC [2]: > 400 µg/mL

Structure (SMILES): CCCCCCCCCOC(=O)c1ccc(O)c(OC)c1
- Activity [1]: Active
- MFC [2]: > 400 µg/mL
- MIC [2]: > 400 µg/mL

Structure (SMILES): CCCCCCCO [1-HEPTANOL]
- MFC [2]: > 1600 µg/mL
- MIC [2]: 800 µg/mL (≈ 6880 µM)

Structure (SMILES): CCCCCCO [1-HEXANOL]
- MFC [2]: > 1600 µg/mL
- MIC [2]: > 1600 µg/mL

Structure (SMILES): O=C(O)c1cc(O)cc(O)c1 [3,5-DIHYDROXYBENZOIC ACID]
- MFC [2]: > 3200 µg/mL
- MIC [2]: 3200 µg/mL (≈ 20800 µM)

Structure (SMILES): O=C(O)c1cccc(O)c1 [3-HYDROXYBENZOIC ACID]
- MFC [2]: > 3200 µg/mL
- MIC [2]: 3200 µg/mL (≈ 23200 µM)

Structure (SMILES): O=C(O)c1ccccc1 [BENZOIC ACID]
- MIC [3]: > 1600 µg/mL
- MIC [4]: > 1600 µg/mL
- MFC [5]: 1600 µg/mL (≈ 13100 µM)
- MIC [5]: 800 µg/mL (≈ 6550 µM)
- MFC [6]: 1600 µg/mL (≈ 13100 µM)
- MIC [6]: 800 µg/mL (≈ 6550 µM)
- MFC [2]: 1600 µg/mL (≈ 13100 µM)
- MIC [2]: 800 µg/mL (≈ 6550 µM)

Structure (SMILES): O=C(OC1CCC2CCCCC2C1)c1cc(O)c(O)c(O)c1 (configuration not stated) [DECAHYDRO-2-NAPHTHYL GALLATE]
- MFC [2]: 50 µg/mL (≈ 163 µM)
- MIC [2]: 50 µg/mL (≈ 163 µM)

Structure (SMILES): CCCCCCCCCCO [DECANOL]
- MFC [2]: 50 µg/mL (≈ 316 µM)
- MIC [2]: 50 µg/mL (≈ 316 µM)

Structure (SMILES): CCCCCCCCCCOC(=O)c1cc(O)c(O)c(O)c1 [DECYL GALLATE]
- MFC [2]: 25 µg/mL (≈ 80.5 µM)
- MIC [2]: 12.5 µg/mL (≈ 40.3 µM)

Structure (SMILES): CCCCCCCCCCCCO [DODECANOL]
- MFC [2]: > 1600 µg/mL

Structure (SMILES): CCCCCCCCCCCCOC(=O)c1cc(O)c(O)c(O)c1 [DODECYL GALLATE]
- Drug uptake [7]: Active
- MFC [2]: > 1600 µg/mL
- MIC [2]: > 1600 µg/mL

Structure (SMILES): COC(=O)c1cc(O)c(O)c(O)c1 [GALLIC ACID METHYL ESTER]
- MIC [2]: > 3200 µg/mL

Structure (SMILES): O=C(O)c1cc(O)c(O)c(O)c1 [GALLIC ACID]
- MIC [2]: > 3200 µg/mL

Structure (SMILES): CC(C)=CCC/C(C)=C/COC(=O)c1cc(O)c(O)c(O)c1 [Geranyl gallate]
- Activity [8]: Active
- MFC [2]: 50 µg/mL (≈ 163 µM)
- MIC [2]: 50 µg/mL (≈ 163 µM)

Structure (SMILES): CCCCCCCOC(=O)c1cc(O)c(O)c(O)c1 [HEPTYL GALLATE]
- MFC [2]: 100 µg/mL (≈ 373 µM)
- MIC [2]: 100 µg/mL (≈ 373 µM)

Structure (SMILES): CCCCCCOC(=O)c1ccc(O)c(O)c1 [HEXYL 3,4-DIHYDROXYBENZOATE]
- MFC [2]: 400 µg/mL (≈ 1680 µM)
- MIC [2]: 400 µg/mL (≈ 1680 µM)

Structure (SMILES): CCCCCCOC(=O)c1cc(O)cc(O)c1 [HEXYL 3,5-DIHYDROXYBENZOATE]
- Activity [9]: inactive
- MIC [2]: > 800 µg/mL

Structure (SMILES): CCCCCCOC(=O)c1ccc(O)cc1 [HEXYL 4-HYDROXYBENZOATE]
- Activity [9]: inactive
- MIC [2]: > 800 µg/mL

Structure (SMILES): C/C=C/C=C/C(=O)O [SORBIC ACID]
- MIC [3]: > 1600 µg/mL
- MIC [4]: > 1600 µg/mL
- MFC [5]: 1600 µg/mL (≈ 14300 µM)
- MIC [5]: 400 µg/mL (≈ 3570 µM)
- MFC [6]: 3200 µg/mL (≈ 28500 µM)
- MIC [6]: 800 µg/mL (≈ 7130 µM)

More lines, main results first:

- MIC [2]: 400 µg/mL (≈ 1570 µM)
Structure (SMILES): CCCCCCOC(=O)c1cc(O)c(O)c(O)c1 [HEXYL GALLATE]
- MFC [2]: 400 µg/mL (≈ 1570 µM)

- MIC [2]: 100 µg/mL (≈ 693 µM)
Structure (SMILES): CCCCCCCCCO [NONANOL]
- MFC [2]: 200 µg/mL (≈ 1390 µM)

- MIC [2]: 6.25 µg/mL (≈ 22.3 µM)
Structure (SMILES): CCCCCCCCCOC(=O)c1ccc(O)c(O)c1 [NONYL 3,4-DIHYDROXYBENZOATE]
- Activity [1]: Active
- MFC [2]: 12.5 µg/mL (≈ 44.6 µM)

- MIC [2]: > 400 µg/mL
Structure (SMILES): CCCCCCCCCOC(=O)c1cc(O)cc(O)c1 [NONYL 3,5-DIHYDROXYBENZOATE]
- Activity [1]: inactive
- MFC [2]: > 400 µg/mL

- MIC [2]: > 400 µg/mL
Structure (SMILES): CCCCCCCCCOC(=O)c1cccc(O)c1 [NONYL 3-HYDROXYBENZOATE]
- Activity [1]: inactive
- MFC [2]: > 400 µg/mL

- MIC [2]: > 400 µg/mL
Structure (SMILES): CCCCCCCCCOC(=O)c1ccc(O)cc1 [NONYL 4-HYDROXYBENZOATE]
- Activity [1]: inactive

- MIC [2]: > 400 µg/mL
Structure (SMILES): CCCCCCCCCOC(=O)c1ccccc1 [NONYL BENZOATE]
- Activity [1]: inactive

- MIC [3]: 12.5 µg/mL (≈ 42.2 µM)
- MIC [4]: 25 µg/mL (≈ 84.4 µM)
- Drug uptake [7]: Active
- MIC [5]: 6.25 µg/mL (≈ 21.1 µM)
- MIC [6]: 6.25 µg/mL (≈ 21.1 µM)
- MIC [2]: 6.25 µg/mL (≈ 21.1 µM)
Structure (SMILES): CCCCCCCCCOC(=O)c1cc(O)c(O)c(O)c1 [NONYL GALLATE]
- MFC [3]: 25 µg/mL (≈ 84.4 µM)
- MFC [4]: 50 µg/mL (≈ 169 µM)
- Activity [1]: Active
- MFC [5]: 12.5 µg/mL (≈ 42.2 µM)
- Activity [10]: Active
- Activity [11]: Active
- MFC [6]: 12.5 µg/mL (≈ 42.2 µM)
- Activity [12]: Active
- Activity [13]: Active
- MFC [2]: 12.5 µg/mL (≈ 42.2 µM)

- MIC [2]: 200 µg/mL (≈ 1540 µM)
Structure (SMILES): CCCCCCCCO [OCTANOL]
- MFC [2]: 800 µg/mL (≈ 6140 µM)

- MIC [2]: 1600 µg/mL (≈ 11600 µM)
Structure (SMILES): O=C(O)c1ccc(O)cc1 [PARABEN]
- MFC [2]: > 3200 µg/mL

- MIC [2]: 3200 µg/mL (≈ 15100 µM)
Structure (SMILES): CCCOC(=O)c1cc(O)c(O)c(O)c1 [PROPYL GALLATE]
- MFC [2]: > 3200 µg/mL

- MIC [2]: 3200 µg/mL (≈ 20800 µM)
Structure (SMILES): O=C(O)c1ccc(O)c(O)c1 [PROTOCATECHUIC ACID]
- MFC [2]: > 3200 µg/mL

- MIC [2]: > 1600 µg/mL
Structure (SMILES): CCCCCCCCCCCCCO [TRIDECAN-1-OL]

- MIC [2]: 25 µg/mL (≈ 145 µM)
Structure (SMILES): CCCCCCCCCCCO [UNDECANOL]
- MFC [2]: 25 µg/mL (≈ 145 µM)

- MIC [2]: > 1600 µg/mL
Structure (SMILES): CCCCCCCCCCCOC(=O)c1cc(O)c(O)c(O)c1 [UNDECYL GALLATE]
- MFC [2]: > 1600 µg/mL
